Published values pooled from the literature.
Compare with care: the assays were run in different laboratories.
Target: Sodium-dependent serotonin transporter (SLC6A4, Homo sapiens, UniProt P31645)

CN(CCN1CCC(OC(=O)Nc2ccccc2-c2ccccc2)CC1)C(=O)c1ccc(CN2CCC(C(N)=O)CC2)cc1  inhibition (ligand displacement; radioligand; 1 µM): -1%
C[C@H](C(=O)N[C@H]1COc2ccccc2[C@@H]1S(C)(=O)=O)c1ccc(F)cc1  inhibition (transporter uptake; inhibitor; 10 µM): 11%
Clc1ccc2c(C3CCN(CCc4c[nH]c5ccccc45)CC3)c[nH]c2c1  inhibition (ligand displacement; radioligand; 10 µM): 99%
C[C@H](NC(=O)Nc1cc2[nH]ncc2c(CO)n1)c1ccccn1  inhibition (cell-free assay; 10 µM): -0.787%
COCc1c(-c2cc3cc(C)cc(OC)c3s2)c2c(N)ncnn2c1CN1CCNC(=O)C1  inhibition (ligand displacement; radioligand; 10 µM): 3%
c1ccc(C(NCCNC(c2ccccc2)c2ccccc2)c2ccccc2)cc1  inhibition (transporter uptake; inhibitor; 10 µM): 29%
COc1ccc(S(=O)(=O)N2CCCCC2)cc1C  inhibition (ligand displacement; radioligand; 10 µM): < 30%
CCN(CC)CCCC[C@H](NC(=O)[C@H](CC(C)C)NC(=O)[C@H](C)NC(=O)[C@H](Cc1ccccc1)NC(=O)c1ccc(C(C)(C)C)cc1)C(=O)N[C@@H](CO)C(=O)OC  inhibition (ligand displacement; radioligand; 10 µM): 5%
CC(C)N1CCC[C@H]1CNC(=O)c1cn(C2CCCC2)c(=O)c2c1c1ccccc1n2C  inhibition (ligand displacement; radioligand; 10 µM): 22%
CCc1ccccc1C(=O)Nc1n[nH]c2c(C)c(F)c(C3C(C#N)=C(C)N(C)C(C)=C3C#N)cc12  inhibition (ligand displacement; 10 µM): -6.24%
